Reference: ChEMBL document CHEMBL1250516, “Potent and fully noncompetitive peptidomimetic inhibitor of multidrug resistance P-glycoprotein” (J Med Chem, 2010)
Square brackets hold non-standard residues; d marks the D form. Peptide text beside a SMILES is read from it. * marks the point of attachment. Hyp = O=C(O)[C@@H]1C[C@@H](O)CN1; Aad = N[C@@H](CCCC(=O)O)C(=O)O; Cbz = O=C(OCc1ccccc1)*; PhAc = O=C(Cc1ccccc1)*; Boc = CC(C)(C)OC(=O)*; OBn = c1ccc(CO*)cc1; Bn = c1ccc(C*)cc1; OtBu = CC(C)(C)O*; tBu = CC(C)(C)*

Legend:
[1] = molecular target: T1, MDR1 (P-glycoprotein, ABCB1) (Homo sapiens, UniProt P08183); test: Inhibition of human MDR1 expressed in mouse NIH3T3 cells assessed as inhibition of drug efflux in at 10 uM by flow cytometry; assay type: cell-based; details: mouse NIH3T3 cells expressing human MDR1
P-glycoprotein (ABCB1) = P-glycoprotein (ABCB1) (Homo sapiens, UniProt P08183); test: Inhibition of p-glycoprotein expressed in human K562/R7 cells assessed as inhibition of drug efflux at 10 uM by flow cytometry; assay type: cell-based; details: K562/R7 cells expressing P-glycoprotein
Procedure, shortened: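 K562/R7 cells (1×10⁶/mL RPMI 1640) were incubated for 1 h at 37 °C with 10 μM daunorubicin (final), with or without 10 μM compound. Cells were washed in ice-cold PBS, kept on ice, and retained fluorescence was read by flow cytometry. Cyclosporin A served as positive control. Duplicate experiments carried out twice.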

[2] = molecular target: T1, MDR1 (P-glycoprotein, ABCB1); test: Inhibition of human MDR1 expressed in mouse NIH3T3 cells assessed as inhibition of drug efflux in at 2 uM by flow cytometry; assay type: cell-based; details: mouse NIH3T3 cells expressing human MDR1
[3] = Cytotoxicity against mouse NIH/3T3 cells expressing human MDR1 assessed as effect on cell viability up to 1 uM after 72 hrs by MTT assay; assay type: ADME, cell-based; details: nih3t3, 72 h
Procedure, shortened: (§1)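 Parental NIH3T3 or NIH3T3/P-gp (human MDR1-G185 transfected) cells were seeded at 2500 cells/well and allowed to attach for 24 h at 37 °C in 5% CO2. Compound was added at increasing concentrations in 1% DMSO and incubated for 72 h. Viability was read by MTT colorimetric assay. 100% survival was taken as cell number without compound.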

[4] = Cytotoxicity against mouse NIH/3T3 cells assessed as effect on cell viability up to 1 uM after 72 hrs by MTT assay; assay type: cell-based; details: nih3t3, 72 h; procedure, shortened: as §1
[5] = molecular target: T2, ATP-dependent translocase ABCB1 (Homo sapiens, UniProt P08183); test: Displacement of daunorubicin form H-site of human MDR1 expressed in mouse NIH3T3 cells at 0.11 to 1 uM by noncompetitive binding assay; assay type: cell-based; details: in the assay text read “Hoechst 33342” for “daunorubicin”
Procedure, shortened: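 NIH3T3/P-gp and NIH3T3 cells (10⁵) were incubated with daunorubicin (5, 10, 15, 20 μM) or Hoechst 33342 (0–10 μM), with inhibitor at 0, 0.11, 0.22, 0.33 or 1 μM. Drug retained inside the cells after 1 h was measured by flow cytometry. Data were fitted to Michaelis–Menten to give Rmax and KM. KI came from Rmax⁰ = Rmax/(1+[I]/KI). Mean of two duplicate experiments.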

[6] = Cytotoxicity against mouse NIH/3T3 cells expressing human MDR1 assessed as decrease in cell viability at > 2 uM after 72 hrs by MTT assay; assay type: ADME, cell-based; details: nih3t3, 72 h; procedure, shortened: as §1
[7] = molecular target: T2, ATP-dependent translocase ABCB1; test: Inhibition of human MDR1 expressed in mouse NIH3T3 cells assessed as potentiation of daunorubicin-mediated cytotoxicity at 1 uM; assay type: cell-based; details: nih3t3, 1 µM
Procedure, shortened: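 Control NIH3T3 and NIH3T3/P-gp cells were seeded at 2500 cells/well and settled for 24 h. They were then exposed for 72 h at 37 °C in 5% CO2 to increasing daunorubicin concentrations with 1 μM modulator. Survival was read by MTT, with 100% taken as cell number without anticancer drug.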

[8] = molecular target: T2, ATP-dependent translocase ABCB1; test: Displacement of daunorubicin form R-site of human MDR1 expressed in mouse NIH3T3 cells at 0.11 to 1 uM by noncompetitive binding assay
[9] = Cytotoxicity against mouse NIH/3T3 cells assessed as decrease in cell viability at > 2 uM after 72 hrs by MTT assay; assay type: cell-based; details: nih3t3, 72 h; procedure, shortened: as §1
[10] = molecular target: MRP1 (multidrug resistance-associated protein 1) (Homo sapiens, UniProt P33527); test: Inhibition of MRP1 expressed in BHK cells assessed as inhibition of drug efflux at 10 uM; assay type: cell-based; details: hamster, BHK cells expressing MRP1
Procedure, shortened: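 BHK-21 cells expressing MRP1 were treated with compound at 10 μM in a flow-cytometric drug efflux inhibition assay. % inhibition of efflux was calculated as for the P-gp assay. Duplicates run twice.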

BCRP (ABCG2) = molecular target: T3, BCRP (ABCG2) (Homo sapiens, UniProt Q9UNQ0); test: Inhibition of BCRP expressed in HEK293 cells assessed as inhibition of drug efflux at 10 uM by flow cytometry; assay type: cell-based; details: HEK293 cells expressing BCRP
T3 sequence (Q9UNQ0 whole entry): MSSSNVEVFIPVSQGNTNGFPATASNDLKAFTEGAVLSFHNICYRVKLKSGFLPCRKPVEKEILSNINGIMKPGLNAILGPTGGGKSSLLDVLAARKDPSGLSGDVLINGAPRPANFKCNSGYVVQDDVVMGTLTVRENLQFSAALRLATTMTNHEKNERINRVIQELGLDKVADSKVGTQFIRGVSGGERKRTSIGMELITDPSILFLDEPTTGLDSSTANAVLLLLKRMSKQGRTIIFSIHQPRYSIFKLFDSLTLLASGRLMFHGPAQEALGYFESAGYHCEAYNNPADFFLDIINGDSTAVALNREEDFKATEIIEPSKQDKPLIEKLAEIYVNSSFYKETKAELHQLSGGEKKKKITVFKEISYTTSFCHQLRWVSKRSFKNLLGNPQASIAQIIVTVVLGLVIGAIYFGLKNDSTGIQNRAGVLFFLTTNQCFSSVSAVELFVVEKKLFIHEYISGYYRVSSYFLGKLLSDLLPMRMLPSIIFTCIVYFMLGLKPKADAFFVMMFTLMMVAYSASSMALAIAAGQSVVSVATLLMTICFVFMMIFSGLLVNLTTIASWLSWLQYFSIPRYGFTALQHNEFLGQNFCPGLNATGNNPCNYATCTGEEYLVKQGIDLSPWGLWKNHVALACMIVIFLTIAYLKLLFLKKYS
Procedure, shortened: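 Human embryonic kidney 293 cells transfected with BCRP/ABCG2, tested with each compound at 10 μM. Intracellular fluorescent transported drug measured by flow cytometry. % efficacy = 100 × (FA − FBG)/(Fe − FBG): FA is transporter-expressing cells with drug, FBG is without drug (background), and Fe is control cells lacking the transporter. Mean of duplicate experiments carried out twice.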

[11] = molecular target: T2, ATP-dependent translocase ABCB1; test: Inhibition of human MDR1 expressed in mouse NIH3T3 cells assessed as inhibition of drug efflux by flow cytometry; assay type: cell-based

T2 sequence (P08183 whole entry): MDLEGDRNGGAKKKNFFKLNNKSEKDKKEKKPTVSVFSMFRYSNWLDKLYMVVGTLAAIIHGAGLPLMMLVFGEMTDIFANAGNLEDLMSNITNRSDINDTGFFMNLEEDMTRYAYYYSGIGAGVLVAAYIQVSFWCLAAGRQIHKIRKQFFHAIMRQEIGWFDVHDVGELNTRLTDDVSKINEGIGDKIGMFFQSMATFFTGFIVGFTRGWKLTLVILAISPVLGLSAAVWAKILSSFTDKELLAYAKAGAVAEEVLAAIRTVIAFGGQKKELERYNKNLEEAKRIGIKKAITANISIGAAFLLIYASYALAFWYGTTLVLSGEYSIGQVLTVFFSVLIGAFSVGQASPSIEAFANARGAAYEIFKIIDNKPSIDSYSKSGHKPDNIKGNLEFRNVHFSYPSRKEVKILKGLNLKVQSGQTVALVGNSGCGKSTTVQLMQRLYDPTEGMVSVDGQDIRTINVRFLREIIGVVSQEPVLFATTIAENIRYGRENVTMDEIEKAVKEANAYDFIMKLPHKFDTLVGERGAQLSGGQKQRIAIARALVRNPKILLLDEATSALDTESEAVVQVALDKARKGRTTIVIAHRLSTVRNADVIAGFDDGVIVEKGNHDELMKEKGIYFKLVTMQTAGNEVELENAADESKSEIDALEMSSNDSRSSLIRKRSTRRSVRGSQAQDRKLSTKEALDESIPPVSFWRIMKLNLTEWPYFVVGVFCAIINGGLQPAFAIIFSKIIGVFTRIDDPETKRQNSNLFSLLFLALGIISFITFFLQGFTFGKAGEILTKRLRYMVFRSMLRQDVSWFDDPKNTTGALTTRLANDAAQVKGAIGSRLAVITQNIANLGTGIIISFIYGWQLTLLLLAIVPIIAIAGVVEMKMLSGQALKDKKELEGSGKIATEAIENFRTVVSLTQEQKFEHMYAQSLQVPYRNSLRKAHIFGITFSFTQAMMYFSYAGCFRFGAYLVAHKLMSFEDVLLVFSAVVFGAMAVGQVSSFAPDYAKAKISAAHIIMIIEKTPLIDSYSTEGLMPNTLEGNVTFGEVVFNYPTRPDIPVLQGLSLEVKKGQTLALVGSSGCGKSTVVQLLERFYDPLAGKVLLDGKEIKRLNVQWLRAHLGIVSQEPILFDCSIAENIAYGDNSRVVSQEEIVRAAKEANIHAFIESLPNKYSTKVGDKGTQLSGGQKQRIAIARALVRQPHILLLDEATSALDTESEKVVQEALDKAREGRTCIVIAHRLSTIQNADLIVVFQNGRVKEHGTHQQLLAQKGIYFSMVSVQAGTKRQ
Chain of P-glycoprotein (ABCB1) (P08183 whole entry): as above
T1 sequence (P08183 whole entry): as above

| SMILES | inhibition at 10 µM [1] | inhibition at 10 µM (P-glycoprotein (ABCB1)) | further results |
| --- | --- | --- | --- |
| CC(C)(C)OC(=O)N[C@@H](CC(=O)OCc1ccccc1)C(=O)C[C@H](CCCCNC(=O)OCc1ccccc1)C(=O)OCc1ccccc1 | 35.7% | – | – |
| CC(C)(C)OC(=O)N[C@@H](CCOC(=O)Cc1ccccc1)C(=O)N[C@@H](CCCCNC(=O)OCc1ccccc1)C(=O)OC(C)(C)C | 59.6% | – | – |
| CC(C)(C)OC(=O)N[C@@H](CCOC(=O)C1CCCCC1)C(=O)N[C@@H](CCCCNC(=O)OCc1ccccc1)C(=O)OC(C)(C)C | 61.8% | – | – |
| CC(C)(C)OC(=O)N[C@@H](CCCOC(=O)C1CCCCC1)C(=O)N[C@@H](CCCCNC(=O)OCc1ccccc1)C(=O)OC(C)(C)C | 82.3% | 80.4% | inhibition at 2 µM [2]: 35.7% |
| CC(C)(C)OC(=O)N[C@@H](CCOCc1ccccc1)C(=O)N[C@@H](CCCCNC(=O)OCc1ccccc1)C(=O)OC(C)(C)C | 49.2% | – | – |
| CC(C)(C)OC(=O)N[C@H](CN[C@@H](CCCCNC(=O)OCc1ccccc1)C(=O)OC(C)(C)C)Cc1ccc(OC(C)(C)C)cc1 | 49.1% | – | – |
| CC(C)(C)OC(=O)[C@H](CCCCNC(=O)OCc1ccccc1)NC[C@@H]1C[C@@H](OCc2ccccc2)CN1C(=O)OC(C)(C)C | – | 77.6% | Activity [3]: Non-toxic; Activity [4]: Non-toxic; Activity [5]: Active; Activity [6]: Toxic; inhibition (INH) [7]: Active; Activity [8]: Active; Activity [9]: Toxic; inhibition at 10 µM [10]: 9% |
| CC(C)(C)OC(=O)[C@H](CCCCNC(=O)OCc1ccccc1)NC(=O)[C@@H]1C[C@@H](OC(=O)C2CCCCC2)CN1C(=O)OC(C)(C)C | 106% | 94.9% | inhibition at 10 µM (BCRP (ABCG2)): 11.2%; IC50 [11]: 1680 nM |
| CC(C)(C)OC(=O)[C@H](CCCCNC(=O)OCc1ccccc1)NC(=O)[C@@H]1C[C@@H](OCC2CCCCC2)CN1C(=O)OC(C)(C)C | 76.6% | 79.8% | inhibition at 2 µM [2]: 82.2% |
| O=C(CCC(=O)N[C@@H](CCC(=O)OCC1CCCCC1)C(=O)OCc1ccccc1)N[C@@H](CCC(=O)OCc1ccccc1)C(=O)OCc1ccccc1 | 29.3% | – | – |
| CC(C)(C)OC(=O)CNC(=O)[C@H](Cc1ccc(OC(C)(C)C)cc1)NC(=O)OC(C)(C)C | 93.4% | – | inhibition at 2 µM [2]: 38% |
| CC(C)(C)OC(=O)CC(C(=O)[C@H](Cc1ccc(OC(C)(C)C)cc1)NC(=O)OC(C)(C)C)S(=O)(=O)c1ccccc1 (stereo not given in full) | 106% | – | IC50 [11]: 1550 nM |
| CC(C)(C)OC(=O)CC(C(O)[C@H](Cc1ccc(OC(C)(C)C)cc1)NC(=O)OC(C)(C)C)S(=O)(=O)c1ccccc1 (stereo not given in full) | 104% | – | – |
| CC(C)(C)OC(=O)C/C=C/[C@H](Cc1ccc(OC(C)(C)C)cc1)NC(=O)OC(C)(C)C | 71.2% | – | – |
| CC(C)(C)OC(=O)CCC[C@@H](Cc1ccc(OC(C)(C)C)cc1)NC(=O)OC(C)(C)C | 78.7% | – | – |
| CC(C)(C)OC(=O)N[C@@H](Cc1ccc(OC(C)(C)C)cc1)C(=O)CS(=O)(=O)c1ccccc1 | 49.1% | – | – |
| CC(C)(C)OC(=O)N[C@@H](CC(=O)OCc1ccccc1)C(=O)CCC(=O)N[C@@H](CCCCNC(=O)OCc1ccccc1)C(=O)OC(C)(C)C | 67.7% | – | – |
| CC(C)(C)OC(=O)N[C@@H](CCC(=O)OCc1ccccc1)C(=O)N[C@@H](CCCCNC(=O)OCc1ccccc1)C(=O)OC(C)(C)C (Boc-Glu(OBn)-Lys(Cbz)-OtBu) | 63.7% | – | – |
| CC(C)(C)OC(=O)CC[C@H](NC(=O)OC(C)(C)C)C(=O)N[C@@H](CCCCNC(=O)OCc1ccccc1)C(=O)OC(C)(C)C (Boc-Glu(OtBu)-Lys(Cbz)-OtBu) | 37.2% | – | – |
| CC(C)(C)OC(=O)N[C@@H](Cc1ccc(OC(C)(C)C)cc1)C(=O)N[C@@H](CCCCNC(=O)OCc1ccccc1)C(=O)OC(C)(C)C (Boc-Tyr(tBu)-Lys(Cbz)-OtBu) | 34% | – | – |
| CC(C)(C)OC(=O)N[C@@H](CCCC(=O)OCc1ccccc1)C(=O)N[C@@H](CCCCNC(=O)OCc1ccccc1)C(=O)OC(C)(C)C (Boc-[Aad](OBn)-Lys(Cbz)-OtBu) | 97.8% | 65.5% | inhibition at 2 µM [2]: 37% |
| CC(C)(C)OC(=O)[C@H](CCCCNC(=O)OCc1ccccc1)NC(=O)[C@@H]1C[C@@H](OCc2ccccc2)CN1C(=O)OC(C)(C)C (Boc-[Hyp](Bn)-Lys(Cbz)-OtBu) | – | 83.5% | inhibition at 2 µM [2]: 120%; inhibition at 10 µM [10]: 7% |
| CC(C)(C)OC(=O)[C@H](CCCCNC(=O)OCc1ccccc1)NC(=O)[C@@H]1C[C@@H](OC(=O)Cc2ccccc2)CN1C(=O)OC(C)(C)C (Boc-[Hyp](PhAc)-Lys(Cbz)-OtBu) | 68.2% | 88.2% | inhibition at 10 µM (BCRP (ABCG2)): 10% |
| CC(C)(C)OC(=O)N[C@@H](CC(=O)OCc1ccccc1)C(=O)N[C@@H](CCCCNC(=O)OCc1ccccc1)C(=O)OC(C)(C)C [REVERSIN 121] (Boc-Asp(OBn)-Lys(Cbz)-OtBu) | 75.8% | 88% | IC50 [11]: 1410 nM |
| O=C(CCC(=O)N[C@@H](CCC(=O)OCc1ccccc1)C(=O)OCc1ccccc1)N[C@@H](CCC(=O)OCc1ccccc1)C(=O)OCc1ccccc1 [REVERSIN 213] | 26.6% | – | – |
